Bioassay records deposited in PubChem BioAssay by SRMLSC.
HCT116 PTEN-null – growth suppression of PTEN-null HCT116, primary screen, cell-based, CellTiter-Glo; HCT116 PTEN-null viability, 60 h; active compounds read low; viability, % at 10 µM; 140,000 compounds, 1.2% hits; AID 827, 2007;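 active means viability at or below a set limit, 4 SD under the median of all tested compounds, cut at about 3.7% in these data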;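 further: PTEN knockout HCT116 line with beta catenin targeted HCT116 as companion control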
H69AR inhibit – proliferation blockers of H69AR lung cancer cells, primary screen, cell-based, human, 86K library | viability, % at 10 µM | AID 598, 2007 | H69AR lung tumor viability, ATP luminescence, 72 h; active compounds read low | 85,000 compounds, 6% hits;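 active means viability at or below 40%; inactive means viability above 40%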;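 further: multidrug resistant small cell line overexpressing MRP-1 efflux transporter; 100% = mean luminescence of untreated control wells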
HUVEC inhibit – inhibitors of HUVEC proliferation, primary screen, cell-based, 384-well. AID 648, 2007. CellTiter-Glo luminescence, 72 h; active compounds read low. 86,000 compounds, 1.1% hits. viability, % at 10 µM (by protocol);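 active means viability at or below 30%; inactive means viability above 30%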;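 further: 100% = median luminescence of DMSO-only cell control wells on each plate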
bCat KO growth – primary screen for growth suppressors in beta-catenin knockout HCT116 cells (colon tumor, human) | viability, % at 10 µM | 140,000 compounds, 1.5% hits | HCT116 beta-catenin knockout viability, CellTiter-Glo, 60 h; active compounds read low;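 active means viability at or under a set limit, the compound median less 4 SD, cut at about 6% in these data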;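 further: 0% = Hyamine 1622 control at 20 µM and 100% = untreated cell control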
Lung fibro prol – antiproliferative effect on LL 47 fibroblasts – human, LL 47 cells, CellTiter-Glo luminescence, primary screen | 85,000 compounds, 1.1% hits | LL 47 human lung fibroblast viability, ATP luminescence; active compounds read low | viability, % at 10 µM | AID 719, 2007;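 active means viability at or below 50% in the single dose screen; inactive means viability above 50%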;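 further: compound exposure lasted 72 h before the ATP readout; 100% = median luminescence of untreated cell-only wells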
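test system = LL 47 human lung fibroblasts | amount = 1,150 fibroblasts seeded per well | medium = 15% FBS in IMEM | times = overnight cell rest, 72 h compound treatment at 37 °C | measured by = CellTiter-Glo luminescence measuring cellular ATP | read-out = viability percentage against median untreated-cell control | benchmarks = cell-only wells, no compound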
Starred values were filed as active, the others as inactive. Only a selection was taken, and hits are over-represented in it overall.

For Cc1ccc(C(=O)Nc2ccc(F)cc2F)o1 the results were HCT116 PTEN-null 104, H69AR inhibit 73, HUVEC inhibit 90, bCat KO growth 98 and Lung fibro prol 101.
S=C(Nc1ccccc1)c1ccccn1 was read as HCT116 PTEN-null 10, H69AR inhibit 1.2*, HUVEC inhibit 93, bCat KO growth 31 and Lung fibro prol 96.
Screening Cc1cccc(N2CCN(C(=O)c3ccc(Cl)c(S(=O)(=O)NCc4ccco4)c3)CC2)c1C returned HCT116 PTEN-null 9, H69AR inhibit 21*, HUVEC inhibit 55, bCat KO growth 10 and Lung fibro prol 68.
Screening C=CCn1c(-c2csc3ccccc23)n[nH]c1=S returned HCT116 PTEN-null 91 and bCat KO growth 98.
`CC(O)CN(Cc1cccc(Cl)c1)CC(C)O` (centres undefined) gave HCT116 PTEN-null 103, H69AR inhibit 88, HUVEC inhibit 93, bCat KO growth 90 and Lung fibro prol 107.
Screening CSc1nc2c(cnn2-c2ccc(C)c(C)c2)c(=O)[nH]1 returned HCT116 PTEN-null 5, H69AR inhibit 20*, HUVEC inhibit 38, bCat KO growth 19 and Lung fibro prol 100.
For COc1ccccc1/C=C/C(=O)c1c2c(c(C)[nH]c1=O)CCCC2 the results were HCT116 PTEN-null 3.2* and bCat KO growth 5.4*.
Screening Cc1ccc(S(=O)(=O)/N=C2/C=C(Sc3ncn[nH]3)C(=O)c3ccccc32)cc1 returned HCT116 PTEN-null 67 and bCat KO growth 31.
For CCn1c2ccccc2c2cc(Nc3cc(C)nc4ncnn34)ccc21 the results were HCT116 PTEN-null 10, H69AR inhibit 31*, HUVEC inhibit 30*, bCat KO growth 15 and Lung fibro prol 45*.
Screening Cc1oc2c(C)c3oc(=O)c4c(c3cc2c1C)CCC4 returned HCT116 PTEN-null 81, H69AR inhibit 74, HUVEC inhibit 102, bCat KO growth 78 and Lung fibro prol 95.
CCN1/C(=C2\SC(=S)N(Cc3ccccc3)C2=O)Sc2ccccc21 was read as HCT116 PTEN-null 91 and bCat KO growth 88.
For CCOc1ccc(-c2[nH]ncc2-c2csc(C)n2)c(O)c1 the results were HCT116 PTEN-null 70 and bCat KO growth 82.
For O=S(=O)(c1ccc2c(c1)OCCO2)N1CCC(c2nc3ccc(Cl)cc3[nH]2)CC1 the results were HCT116 PTEN-null 17, H69AR inhibit 15*, HUVEC inhibit 73, bCat KO growth 17 and Lung fibro prol 64.
For Cc1ccc(OCc2nnc(SCc3nc4ccccc4[nH]3)n2Cc2ccco2)cc1 the results were HCT116 PTEN-null 42, H69AR inhibit 91, HUVEC inhibit 85, bCat KO growth 34 and Lung fibro prol 92.
`O=C(CCl)Nc1ccccc1Sc1ccc(Cl)cc1` gave HCT116 PTEN-null 2.5* and bCat KO growth 2.1*.
For CCOC(=O)c1ccc(N/C=C/C(=O)c2ccco2)cc1 the results were HCT116 PTEN-null 59, H69AR inhibit 17*, HUVEC inhibit 95, bCat KO growth 60 and Lung fibro prol 107.
Screening CCOC(=O)c1cc2c(s1)-c1ccccc1CC2 returned HCT116 PTEN-null 85 and bCat KO growth 87.
COc1cc(NC(=O)C2=C(N3CCOCC3)/C(=C\c3ccc(Br)cc3)CC2)cc(OC)c1OC was read as HCT116 PTEN-null 58 and bCat KO growth 57.
CCOC(=O)Cn1c(=O)c(-c2ccccc2NCc2ccccc2)nc2ccccc21 was read as H69AR inhibit 28*, HUVEC inhibit 57 and Lung fibro prol 74.
Screening Cc1nc(N2CCN(C)CC2)c2c(C)c(C(=O)Nc3ccc(C)c(F)c3)sc2n1 returned HCT116 PTEN-null 10, H69AR inhibit 49, HUVEC inhibit 3.7*, bCat KO growth 11 and Lung fibro prol 43*.
For Cc1nn(C)c(C)c1NC(=O)CSc1nc(-c2ccccc2Cl)nc2c1cnn2-c1ccccc1 the results were HCT116 PTEN-null 74, H69AR inhibit 30*, HUVEC inhibit 90, bCat KO growth 89 and Lung fibro prol 95.
`Brc1ccc(C2=CC(c3cccs3)n3ncnc3N2)cc1` (centres undefined) gave HCT116 PTEN-null 42, H69AR inhibit 81, HUVEC inhibit 88, bCat KO growth 44 and Lung fibro prol 92.
O=C(COC(=O)c1ccccc1NCc1ccco1)Nc1ccc2c(c1)OCO2 was read as HCT116 PTEN-null 89, H69AR inhibit 67, HUVEC inhibit 84, bCat KO growth 90 and Lung fibro prol 97.
`CC(C)(C)c1ccc(O)c(/C=N\O)c1` gave HCT116 PTEN-null 81, H69AR inhibit 25*, HUVEC inhibit 95, bCat KO growth 82 and Lung fibro prol 87.
`COc1ccc(NC(=O)/C(Cl)=C(/Cl)S(=O)Cc2ccccc2)cn1` (centres undefined) gave HCT116 PTEN-null 1.5*, H69AR inhibit 1.7*, HUVEC inhibit 2.2*, bCat KO growth 1.5* and Lung fibro prol 1.2*.
`COc1ccc(C2NC(=O)c3sc(=S)n(-c4ccccc4)c3N2)cc1` (centres undefined) gave HCT116 PTEN-null 3.2*, H69AR inhibit 95, HUVEC inhibit 72, bCat KO growth 41 and Lung fibro prol 108.
For C=C(C)C(=O)Nc1nnc(-c2cccs2)s1 the results were HCT116 PTEN-null 52 and bCat KO growth 54.
Screening O=C1NC(c2cccs2)Nc2ccccc21 (centres undefined) returned HCT116 PTEN-null 66, H69AR inhibit 61, HUVEC inhibit 100, bCat KO growth 84 and Lung fibro prol 100.
C/C(=N\NC(=O)C(C)Oc1ccc([N+](=O)[O-])cc1)c1ccccn1 (centres undefined) was read as HCT116 PTEN-null 6 and bCat KO growth 4.6*.
Screening CCOc1ccc(NC(=O)CN2CCN(CC(=O)c3ccc(OCC)cc3)CC2)cc1 returned HCT116 PTEN-null 102, H69AR inhibit 86, HUVEC inhibit 98, bCat KO growth 84 and Lung fibro prol 91.
`CSc1nc2ccc(NS(=O)(=O)c3ccccc3F)cc2s1` gave HCT116 PTEN-null 91 and bCat KO growth 94.
Screening COc1nc(Cl)cn(-c2ccc(C)cc2)c1=O returned HCT116 PTEN-null 101 and bCat KO growth 92.
Cc1cccc(NS(=O)(=O)c2cc(C(=O)N3CCCC3)ccc2Cl)c1 was read as HCT116 PTEN-null 94 and bCat KO growth 86.
`O=C(Cn1cnc2sc(-c3ccccc3)cc2c1=O)NCc1ccco1` gave HCT116 PTEN-null 45, H69AR inhibit 26*, HUVEC inhibit 54, bCat KO growth 49 and Lung fibro prol 68.
